Data as given in ChEMBL document CHEMBL1128520, “Synthesis of (dialkylamino)alkyl-disubstituted pyrimido[5,6,1- de]acridines, a novel group of anticancer agents active on a multidrug resistant cell line” (J Med Chem, 1995).

Assays:
LoVo [1] = assay: The compound was tested in vitro for cytotoxic activity against Doxorubicin resistant LoVo/Dx human colon adenocarcinoma cell line; assay type: functional, cell-based
Summary of the method: (§1)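 LoVo and doxorubicin-resistant LoVo/Dx monolayers grown in Ham's F-12 with 10% fetal calf serum, penicillin/streptomycin, L-glutamine and MEM vitamins, 37 °C, 5% CO2. Log-phase cells seeded at 0.02×10^6 cells/mL. Exposure 72 h. Growth measured by cellular protein content. EC50 is the concentration giving 50% growth inhibition. At least five runs, mean ± SEM.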

L1210 = assay: The compound was tested in vitro for cytotoxic activity against L1210 Murine leukemia cell line; assay type: functional, cell-based; settings: Mus musculus
Summary of the method: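 Murine L1210 leukemia cells grown in suspension in RPMI 1640 with 5% fetal calf serum and penicillin/streptomycin, 37 °C, 5% CO2, passaged every 2–3 days. Log-phase cells seeded at 0.05×10^6 cells/mL. Exposure 48 h. Growth read by cellular protein content. EC50 is the concentration giving 50% growth inhibition. At least five runs, mean ± SEM.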

LoVo [2] = assay: The compound was tested in vitro for cytotoxic activity against sensitive LoVo human colon adenocarcinoma cell line; assay type: functional, cell-based; summary of the method: as §1
Mus musculus [3] = assay: The compound was tested for anti tumor activity against P388 Murine Leukemia (%T/C = ratio of survival time of the treated to the control mice) at 0.19 mg/kg; assay type: functional
Summary of the method: (§2)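 P388 leukemia cells, 10^6 per mouse, given ip on day 0 to (BALB/c × DBA/2) F1 hybrid mice; line kept by ip passage in DBA/2 mice. Groups of 6 treated and 12 control mice. %T/C = mean survival time of treated / control × 100; ≥125 taken as significant.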

Mus musculus [4] = assay: The compound was tested for anti tumor activity against P388 Murine Leukemia (%T/C = ratio of survival time of the treated to the control mice) at 0.39 mg/kg; assay type: functional; summary of the method: as §2
Mus musculus [5] = assay: The compound was tested for anti tumor activity against P388 Murine Leukemia (%T/C = ratio of survival time of the treated to the control mice) at 0.78 mg/kg; assay type: functional; summary of the method: as §2
Mus musculus [6] = assay: The compound was tested for anti tumor activity against P388 Murine Leukemia (%T/C = ratio of survival time of the treated to the control mice) at 1.56 mg/kg; assay type: functional; summary of the method: as §2
Mus musculus [7] = assay: The compound was tested for anti tumor activity against P388 Murine Leukemia (%T/C = ratio of survival time of the treated to the control mice) at 3.12 mg/kg; assay type: functional; summary of the method: as §2
Mus musculus [8] = species: Mus musculus; assay: The compound was tested for toxicity (number of toxic deaths/total number of mice 7 days after the day 5 injection); 0/6; assay type: organism-based; settings: in vivo, 168 h
[9] = Resistance Index is the ratio of EC50 of LoVo/Dx cell line and EC50 of LoVo cell line; assay type: functional
Mus musculus [10] = species: Mus musculus; assay: The compound was tested for toxicity (number of toxic deaths/total number of mice 7 days after the day 5 injection); 6/6; assay type: organism-based; settings: in vivo, 168 h
Mus musculus [11] = species: Mus musculus; assay: The compound was tested for toxicity (number of toxic deaths/total number of mice 7 days after the day 5 injection); 1/6; assay type: organism-based; settings: in vivo, 168 h

SMILES | EC50 (LoVo [1]) [nM] | EC50 (L1210) [nM] | EC50 (LoVo [2]) [nM] | T/C (Mus musculus [3]) [%] | T/C (Mus musculus [4]) [%] | T/C (Mus musculus [5]) [%] | T/C (Mus musculus [6]) [%] | T/C (Mus musculus [7]) [%] | Toxicity (Mus musculus [8]) | Resistance index [9] | Toxicity (Mus musculus [10]) | Toxicity (Mus musculus [11])
CN(C)CCn1c(=O)c2ccc(NCCNCCO)c3c(=O)c4ccccc4n(c1=O)c23.Cl | 230 | 4.5 | 30 | 189 | 244 | 233 | 167 | 70 | 0 | 7.7 | 6 | –
CN(C)CCn1c(=O)c2ccc(NCCN3CCNCC3)c3c(=O)c4ccccc4n(c1=O)c23.Cl | 1000 | 210 | 850 | – | – | – | – | – | – | 1.2 | – | –
CN(C)CCCNc1ccc2c(=O)n(CCN(C)C)c(=O)n3c4ccccc4c(=O)c1c23.Cl | 160 | 63 | 190 | – | – | – | – | – | – | 0.8 | – | –
Cl.O=C1c2ccccc2C(=O)c2c(NCCNCCO)ccc(NCCNCCO)c21 | 36800 | 350 | 640 | – | – | – | – | – | – | 57.5 | – | –
CCN(CC)CCNc1ccc2c(=O)n(CCN(C)C)c(=O)n3c4ccccc4c(=O)c1c23.Cl | 100 | 52 | 52 | – | – | – | – | – | – | 1.9 | – | –
CN(C)CCNc1ccc2c(=O)n(CCN(C)C)c(=O)n3c4ccccc4c(=O)c1c23.Cl | – | 2.2 | – | 166 | 222 | 222 | 100 | 70 | 0 | – | 6 | 1
CN(C)CCn1c(=O)c2ccc(Cl)c3c(=O)c4ccccc4n(c1=O)c23.Cl | 1400 | 500 | 1200 | – | – | – | – | – | – | 1.2 | – | –
